# According to ChEMBL document CHEMBL4041491, “Imidazo[1,2-a]pyrazin-8-amine core for the design of new adenosine receptor antagonists: Structural exploration to target the A3 and A2A subtypes” (Eur J Med Chem, 2017):
# pIC50, pKi: −log10 of the molar value. Calls of active or inactive are those of the source. The calls are words filed in the database; no cut-off is given here.
# Legend:
# [1] = target: T1, Adenosine receptor A3 (Homo sapiens, UniProt P0DMS8); test: Antagonist activity at human A3 receptor expressed in CHO cells assessed as inhibition of CI-IB-MECA-mediated inhibition of cAMP production by [3H]cAMP competition binding based scintillation counting method; type: cell-based
# How it was run: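 hA3-transfected CHO cells (1 × 10^6/assay) in buffered saline pH 7.4 with adenosine deaminase and Ro 20-1724, preincubated 10 min at 37 °C. Antagonism of 100 nM Cl-IB-MECA inhibition of 1 µM forskolin-stimulated cAMP. cAMP measured by [3H]cAMP protein-binding assay. IC50 by sigmoid nonlinear regression, four independent experiments in triplicate, means ± SEM.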
# [2] = target: T2, Adenosine receptor A3 (Rattus norvegicus) (UniProt P28647); test: Displacement of [125I]AB-MECA from rat adenosine A3 receptor expressed in HEK293 cell membranes at 1 uM after 120 mins by scintillation counting method relative to control
# T2 sequence (whole entry): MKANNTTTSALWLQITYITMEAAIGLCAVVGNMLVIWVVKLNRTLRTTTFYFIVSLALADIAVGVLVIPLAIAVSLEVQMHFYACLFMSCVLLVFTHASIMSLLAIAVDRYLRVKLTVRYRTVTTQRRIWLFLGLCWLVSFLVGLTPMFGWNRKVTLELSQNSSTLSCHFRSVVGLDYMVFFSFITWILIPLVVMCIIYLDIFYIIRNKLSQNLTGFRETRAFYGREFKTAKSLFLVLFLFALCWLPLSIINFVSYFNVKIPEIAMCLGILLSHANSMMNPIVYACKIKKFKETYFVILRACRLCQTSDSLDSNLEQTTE
# How it was run: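 rA3 receptor in HEK293 membranes (10 μg protein), 0.5 nM [125I]AB-MECA, 50 mM Tris–HCl, 10 mM MgCl2, 1 mM EDTA, pH 7.4, 120 min at 25 °C. Nonspecific binding with 1 μM AB-MECA; filtration and scintillation counting. Percent inhibition of specific binding at 1 µM.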
# [3] = target: T3, Adenosine receptor A2b (Homo sapiens) (UniProt P29275); test: Antagonist activity at human A2B receptor expressed in CHO cells assessed as inhibition of NECA-stimulated cAMP production at 1 uM by [3H]cAMP competition binding based scintillation counting method relative to control; type: functional, cell-based
# T3 sequence (whole entry): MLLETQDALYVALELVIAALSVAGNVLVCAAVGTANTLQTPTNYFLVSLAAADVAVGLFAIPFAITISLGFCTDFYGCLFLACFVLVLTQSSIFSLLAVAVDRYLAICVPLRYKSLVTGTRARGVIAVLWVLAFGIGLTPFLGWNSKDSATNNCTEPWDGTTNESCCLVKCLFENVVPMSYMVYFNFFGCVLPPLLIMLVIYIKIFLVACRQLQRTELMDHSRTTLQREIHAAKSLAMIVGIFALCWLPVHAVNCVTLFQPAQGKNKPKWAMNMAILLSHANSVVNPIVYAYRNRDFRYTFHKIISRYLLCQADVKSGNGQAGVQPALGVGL
# How it was run: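 Transfected CHO cells (1 × 10^6/assay) in buffered saline pH 7.4 with adenosine deaminase 2 IU/ml and Ro 20-1724, preincubated 10 min at 37 °C. Test compound at 1 μM against 200 nM NECA-stimulated cAMP. TCA stop, ether extraction, cAMP measured by [3H]cAMP competition binding to bovine adrenal binding protein. Result given as percent inhibition.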
# [4] = target: T1, Adenosine receptor A3; test: Displacement of [125I]AB-MECA from human adenosine A3 receptor expressed in CHO cell membranes after 120 mins by scintillation counting method
# How it was run: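 hA3 CHO membranes (50 µg protein) with 0.5 nM [125I]AB-MECA in 50 mM Tris HCl, 10 mM MgCl2, 1 mM EDTA, pH 7.4, 120 min at 4 °C. Six to eight ligand concentrations, or 1 µM for percent inhibition. Nonspecific binding with 1 µM AB-MECA; GF/B filtration. Ki by Cheng–Prusoff, four assays in duplicate, means ± SEM.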
# [5] = target: T4, Adenosine receptor A2a (Homo sapiens, UniProt P29274); test: Displacement of [3H]ZM241385 from human adenosine A2A receptor expressed in CHO cell membranes at 1 uM after 60 mins by scintillation counting method relative to control
# How it was run: (§1)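 hA2A CHO membranes (50 µg protein) with 1 nM [3H]ZM241385 in 50 mM Tris HCl, 10 mM MgCl2, pH 7.4, 60 min at 4 °C. Six to eight antagonist concentrations, or 1 µM for percent inhibition. Nonspecific binding with 1 µM ZM241385. Ki via Cheng–Prusoff, four assays in duplicate, means ± SEM.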
# [6] = target: T5, Adenosine receptor A1 (Homo sapiens) (UniProt P30542); test: Displacement of [3H]DPCPX from human adenosine A1 receptor expressed in CHO cell membranes at 1 uM after 120 mins by scintillation counting method relative to control
# T5 sequence (whole entry): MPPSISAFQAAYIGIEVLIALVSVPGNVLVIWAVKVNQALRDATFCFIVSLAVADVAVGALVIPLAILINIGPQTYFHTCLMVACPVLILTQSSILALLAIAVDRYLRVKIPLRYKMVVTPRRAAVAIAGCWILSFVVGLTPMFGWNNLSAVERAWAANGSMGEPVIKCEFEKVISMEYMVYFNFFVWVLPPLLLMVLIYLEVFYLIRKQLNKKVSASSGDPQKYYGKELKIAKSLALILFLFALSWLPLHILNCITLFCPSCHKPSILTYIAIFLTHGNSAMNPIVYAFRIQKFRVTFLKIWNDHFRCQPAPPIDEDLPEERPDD
# How it was run: (§2)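 hA1 CHO membranes (50 µg protein) with 1 nM [3H]DPCPX in 50 mM Tris HCl pH 7.4, 120 min at 25 °C. Six to eight antagonist concentrations, or 1 µM for percent inhibition. Nonspecific binding with 1 µM DPCPX. Ki via Cheng–Prusoff, four assays in duplicate, means ± SEM.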
# [7] = test system: Hippocampus; test: Anti-ischemic activity in Wistar rat hippocampal slices assessed as latency time for 30 mins oxygen-glucose deprivation-induced occurrence of anoxic depolarization at 200 nM by electrophysiology method (reference value: 6.3 +/- 0.3 min)
# [8] = test system: Hippocampus; test: Anti-ischemic activity in Wistar rat model of 7 mins oxygen-glucose deprivation-induced cerebral ischemia assessed as recovery of fEPSP amplitude in CA1 region of hippocampal slices at 200 nM incubated for 15 mins prior to induction of oxygen-glucose deprivation and maintained during entire period of oxygen-glucose deprivation/reoxygenation subsequent incubation for 5 mins after OGD insult measured up to 15 mins by electrophysiology method; type: functional, tissue-based
# How it was run: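 Rat hippocampal slices, CA1 stratum radiatum stimulated (80 μs, 0.066 Hz) at 40–50% of maximal fEPSP. Compound at 200 nM in aCSF, DMSO ≤0.05%, applied 15 min before, during and 5 min after 7-min OGD, then reperfusion in oxygenated aCSF. fEPSP amplitude expressed as % of mean over the 5 min before OGD.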
# [9] = test system: Hippocampus; test: Anti-ischemic activity in Wistar rat hippocampal slices assessed as peak amplitude of 30 mins oxygen-glucose deprivation-induced anoxic depolarization at 200 nM by electrophysiology method (reference value: -7.5 +/- 1.2 mV); type: functional
# How it was run: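 Rat hippocampal slices, extracellular d.c. recording in CA1 stratum radiatum. 30-min OGD, then reperfusion with oxygenated glucose aCSF. Compound at 200 nM, diluted from DMSO stock into aCSF, applied 15 min before, during and 5 min after OGD. AD latency in min from OGD onset; amplitude in mV at peak negativity. Mean ± SEM, n slices.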
# [10] = target: T1, Adenosine receptor A3; test: Displacement of [125I]AB-MECA from human adenosine A3 receptor expressed in CHO cell membranes at 1 uM after 120 mins by scintillation counting method relative to control
# [11] = target: T6, Adenosine receptor A1 (Homo sapiens, UniProt P30542); test: Displacement of [3H]DPCPX from human adenosine A1 receptor expressed in CHO cell membranes after 120 mins by scintillation counting method; how it was run: as §2
# T6 sequence (P30542 whole entry): T5 sequence (whole entry)
# [12] = target: T4, Adenosine receptor A2a; test: Displacement of [3H]ZM241385 from human adenosine A2A receptor expressed in CHO cell membranes after 60 mins by scintillation counting method; how it was run: as §1
# T1 sequence (P0DMS8 whole entry, looked up): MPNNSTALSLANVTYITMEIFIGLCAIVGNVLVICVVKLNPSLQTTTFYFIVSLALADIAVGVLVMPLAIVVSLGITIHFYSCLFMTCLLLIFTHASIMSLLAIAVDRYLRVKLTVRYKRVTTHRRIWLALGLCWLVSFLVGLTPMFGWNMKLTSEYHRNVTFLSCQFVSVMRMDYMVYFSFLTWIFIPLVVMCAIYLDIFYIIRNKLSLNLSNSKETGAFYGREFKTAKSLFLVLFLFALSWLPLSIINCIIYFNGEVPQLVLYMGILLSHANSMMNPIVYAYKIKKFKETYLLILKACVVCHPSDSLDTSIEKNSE
# T4 sequence (P29274 whole entry): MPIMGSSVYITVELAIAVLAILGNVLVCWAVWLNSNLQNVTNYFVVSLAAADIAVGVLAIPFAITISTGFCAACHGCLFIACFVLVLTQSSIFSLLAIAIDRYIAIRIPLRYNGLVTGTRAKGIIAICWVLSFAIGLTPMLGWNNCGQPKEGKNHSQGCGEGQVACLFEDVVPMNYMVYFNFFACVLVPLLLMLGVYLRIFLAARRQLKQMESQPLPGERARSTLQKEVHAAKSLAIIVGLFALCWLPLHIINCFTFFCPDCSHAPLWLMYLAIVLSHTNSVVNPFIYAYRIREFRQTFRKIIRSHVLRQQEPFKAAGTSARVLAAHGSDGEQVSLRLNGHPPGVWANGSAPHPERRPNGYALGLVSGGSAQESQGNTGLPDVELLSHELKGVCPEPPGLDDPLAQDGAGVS
SMILES,pIC50 [1],inhibition [2],inhibition [3],pKi [4],inhibition [5],inhibition [6],inhibition [10],pKi [11],pKi [12],Time [7],Activity [8],Activity [9]
O=C(Nc1nc(-c2ccccc2)cn2cc(-c3ccccc3)nc12)c1cccnc1,6.76,2%,3%,7.27,1%,11%,,,,8.2 min,Active,-7.1 mV
Nc1nc(Br)cn2cc(-c3ccccc3)nc12,,,40%,,18%,,14%,6.38,,,,
O=C(Nc1nccn2cc(-c3ccccc3)nc12)c1ccccc1,6.79,2%,2%,7.28,1%,18%,,,,,,
O=C(Nc1nc(-c2ccccc2)cn2cc(-c3ccccc3)nc12)c1cccs1,,,4%,6.73,1%,5%,,,,,,
Nc1nc(Br)cn2cc(-c3ccco3)nc12,,,29%,,,,28%,6.68,6.58,,,
COc1ccc(C(=O)Nc2nc(-c3ccccc3)cn3cc(-c4ccccc4)nc23)cc1,7.14,1%,1%,7.60,8%,6%,,,,,,
COc1ccc(-c2cn3cc(-c4ccccc4)nc(N)c3n2)cc1,,,1%,,1%,,27%,6.28,,,,
Nc1nc(-c2ccccc2)cn2cc(-c3ccccc3)nc12,,,36%,,,,23%,6.74,6.51,,,
O=C(Cc1ccccc1)Nc1nccn2cc(-c3ccccc3)nc12,,,15%,6.28,37%,46%,,,,,,

# Second part, led by results:
pIC50 [1],inhibition [2],inhibition [3],pKi [4],inhibition [5],inhibition [6],inhibition [10],pKi [11],pKi [12],SMILES,Time [7],Activity [8],Activity [9]
6.73,1%,3%,7.19,5%,4%,,,,O=C(c1ccccc1)N(C(=O)c1ccccc1)c1nccn2cc(-c3ccccc3)nc12,,,
,,30%,,,,38%,6.50,6.07,Nc1nc(-c2ccco2)cn2cc(-c3ccco3)nc12,,,
,,10%,,,,21%,6.84,6.28,Nc1nc(-c2ccccc2)cn2cc(-c3ccco3)nc12,,,
,,1%,6.79,3%,1%,,,,COc1ccc(C(=O)Nc2nccn3cc(-c4ccccc4)nc23)cc1,,,
,,1%,6.92,1%,1%,,,,COc1ccc(-c2cn3ccnc(NC(=O)c4ccccc4)c3n2)cc1,,,
6.63,2%,1%,7.09,1%,1%,,,,O=C(Nc1nc(-c2ccccc2)cn2cc(-c3ccccc3)nc12)c1ccccc1,,,
